Measurements from different studies.
Protocols differ between the studies behind these lines.
CDK2 with cyclin A: Cyclin-dependent kinase 2, with cyclin A (CDK2, Homo sapiens, UniProt P24941)
CDK2: Cyclin-dependent kinase 2 (CDK2, Homo sapiens, UniProt P24941)
CDK2 with cyclin E: Cyclin-dependent kinase 2, with cyclin E (CDK2, Homo sapiens, UniProt P24941)

| SMILES | target | test | setting | measurement | result |
| --- | --- | --- | --- | --- | --- |
| CC(C)c1ccc(NC(=O)c2cccs2)c(-c2nc3ccccc3[nH]c2=O)c1 | CDK2 with cyclin A | enzyme activity, inhibitor | 1 µM | activity vs control | 96% |
| CCC(=O)N[C@@H]1CC[C@H](C(=O)N(C)c2ccc(-c3nc4ccccc4o3)cc2)C1 | CDK2 | cell-free assay, competition with immobilised ligand | 1 µM | remaining binding | 100% |
| Cn1c2c(c3ccc(Cl)c(Cl)c31)C(C#N)C(C)(C)NC2=O (centres unmarked) | CDK2 | thermal stability, DSF | 10 µM | ΔTm | 0.5 °C |
| FC(F)(F)Oc1cccc(-c2cnc3ccc(-c4ccncc4)nn23)c1 | CDK2 with cyclin A | enzyme activity, inhibitor, radiometric | 5 µM | activity vs control | 10% |
| O=C(Nc1cnn(-c2csc(C(=O)NC3COC3)c2)c1)Nc1c(F)cccc1Cl | CDK2 with cyclin A | enzyme activity, inhibitor | 5 µM | remaining activity | 93.8% |
| O=C(N[C@H]1CCCCC/C=C\C2C[C@@]2(C(=O)O)NC(=O)[C@@H]2C[C@@H](Oc3ccncc3)CN2C1=O)OC1CCCC1 (some centres unmarked) | CDK2 | binding, competition with immobilised ligand | 1 µM | remaining binding | 87% |
| Cc1ccc(NC(=O)c2ccc(C)c(C(F)(F)F)c2)cc1C#Cc1nn(C2CCC(O)CC2)c2ncnc(N)c12 (centres unmarked) | CDK2 with cyclin A | cell-free assay | 10 µM | remaining signal | 100% |
| CC(C)CC(=O)N1CCc2nc(-c3ccc(Br)cc3)nc(N(C)Cc3ccccc3)c2C1 | CDK2 | cell-free assay, competition with immobilised ligand | 0.1 µM | remaining binding | 80% |
| Nc1ncnc2occ(-c3ccc(NC(=O)Nc4cc(C(F)(F)F)ccc4F)cc3)c12 | CDK2 | cell-free assay, inhibitor | 20 µM | remaining signal | 0.1% |
| Cc1c[nH]c2nccc(Oc3c(F)cc(Nc4cc(Cl)nc(N)n4)cc3F)c12 | CDK2 | cell-free assay, competition with immobilised ligand | 0.1 µM | remaining binding | 99% |
| N#Cc1c(NC(=O)c2cccc3ccccc23)sc2c1CCCC2 | CDK2 with cyclin A | cell-free assay | 0.5 µM | remaining signal | 100% |
| Cc1ccc(C(=O)NCc2ccsc2)cc1C#Cc1cn(C(C)C)c2ncnc(N)c12 | CDK2 with cyclin E | enzyme activity, inhibitor | 1 µM | activity vs control | 108% |
| Cc1sc(C(=O)NC2COC2)cc1-n1cc(NC(=O)Nc2c(F)cccc2Cl)cn1 | CDK2 with cyclin E | enzyme activity, inhibitor | 10 µM | remaining activity | 106% |
| O=C1NC(=O)c2cc(Nc3ccc(F)cc3)c(Nc3ccc(F)cc3)cc21 | CDK2 with cyclin E | cell-free assay | 0.5 µM | remaining signal | 94.3% |
| N#CC1c2c([nH]c3c(Cl)c(Cl)ccc23)C(=O)NC12CCCCC2 (racemic) | CDK2 | thermal stability, DSF | 10 µM | ΔTm | -0.6 °C |
| CC(C)[C@H](CO)Nc1nc(Nc2cccc(Cl)c2)c2ncn(C(C)C)c2n1 | CDK2 with cyclin A | cell-free assay | 0.5 µM | remaining signal | 6.91% |

| SMILES | target | test | setting | measurement | result |
| --- | --- | --- | --- | --- | --- |
| Cn1c2c(Cl)c(Cl)ccc2c2cc(N)[nH]c(=O)c21 | CDK2 | thermal stability, DSF | 10 µM | ΔTm | 2.2 °C |
| CSc1cccnc1N1CCN(Cc2nc3ccccc3[nH]2)CC1 | CDK2 | cell-free assay, competition with immobilised ligand | 1 µM | remaining binding | 95% |
| Cc1cc(NC(=O)c2cccc3cc(-c4cccc5[nH]nc(N)c45)ccc23)ccc1F | CDK2 with cyclin A | enzyme activity, inhibitor | 0.1 µM | activity vs control | 100% |
| N#CCCc1ccc2c(c1)-c1[nH]c3ccc([N+](=O)[O-])cc3c1CC(=O)N2 | CDK2 with cyclin A | cell-free assay | 0.5 µM | remaining signal | 2.93% |
| Cn1c2c(Cl)c(Cl)ccc2c2cc[nH]c(=O)c21 | CDK2 | thermal stability, DSF | 10 µM | ΔTm | 0.6 °C |
| C[C@H](NC(=O)c1cnc2n1[C@](C)(Cc1ccc(C#N)cc1)C(=O)N2c1cc(Cl)c(F)c(Cl)c1)C(=O)NC1(c2ccccn2)CC1 | CDK2 | cell-free assay, competition with immobilised ligand | 1 µM | remaining binding | 100% |
| CS(=O)(=O)CCNCc1ccc(-c2ccc3ncnc(Nc4ccc(OCc5cccc(F)c5)c(Cl)c4)c3c2)o1 | CDK2 with cyclin A | cell-free assay | 0.5 µM | remaining signal | 94.5% |
| CC1(C)NC(=O)c2[nH]c3c(Cl)c(Cl)ccc3c2C1C#N (centres unmarked) | CDK2 | thermal stability, DSF | 10 µM | ΔTm | -0.3 °C |
| Cc1cc(-n2nc(Cc3cc(F)cc(C(F)(F)F)c3)nc2C)ccc1C(N)=O | CDK2 | cell-free assay, competition with immobilised ligand | 1 µM | remaining binding | 100% |
| Cn1c2c(c3ccc(Cl)c(Cl)c31)C(C#N)C1(CCNCC1)NC2=O (racemic) | CDK2 | thermal stability, DSF | 10 µM | ΔTm | 0.1 °C |
| O=C1Cc2c([nH]c3ccc([N+](=O)[O-])cc23)-c2ccccc2N1 | CDK2 with cyclin A | cell-free assay | 0.5 µM | remaining signal | 8.37% |
| Cn1c2c(c3ccccc31)C(C#N)C(C)(C)NC2=O (centres unmarked) | CDK2 | thermal stability, DSF | 10 µM | ΔTm | -0.1 °C |
| COc1cc(OC)c(C=C2C(O)=Nc3ccccc32)c(OC)c1 | CDK2 with cyclin A | cell-free assay | 0.5 µM | remaining signal | 96.3% |
| Cn1cc(Cl)c2c(Oc3c(F)cc(Nc4cc(Cl)nc(N)n4)cc3F)ccnc21 | CDK2 | cell-free assay, competition with immobilised ligand | 0.1 µM | remaining binding | 100% |
| COc1cc2c(cc1OC)-c1[nH]nc(Nc3cccc(F)c3)c1C2 | CDK2 with cyclin E | cell-free assay | 0.5 µM | remaining signal | 88.6% |
| O=C(Nc1cnn(-c2csc(C(=O)NC3COC3)c2)c1)Nc1ccccc1Cl | CDK2 with cyclin E | enzyme activity, inhibitor | 5 µM | remaining activity | 99% |
